Assay results reported in ChEMBL document CHEMBL4190252, “Synthesis, antitumor activity and CDK1 inhibiton of new thiazole nortopsentin analogues” (Eur J Med Chem, 2017).

Molecular target: Cyclin-dependent kinase 1/cyclin B1 (Homo sapiens, UniProt P06493)
Assay: Inhibition of recombinant human full length His-tagged CDK1/cyclin B expressed in baculovirus expression system after 60 mins in presence of omnia peptide substrate by fluorescence based assay
Summary of the method: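 Recombinant human CDK1/cyclin B in kinase buffer with Omnia peptide substrate, ATP and DTT, with inhibitor at 0.1–10 µM. Reactions ran for 60 min at 30 °C, with fluorescence read at ex 360/em 485 nm. Initial velocity came from the RFU-versus-time slope and was plotted against concentration for a dose-response IC50 fit. Values are mean±SD of two determinations.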

Chain of Cyclin-dependent kinase 1/cyclin B1 (P06493 whole entry): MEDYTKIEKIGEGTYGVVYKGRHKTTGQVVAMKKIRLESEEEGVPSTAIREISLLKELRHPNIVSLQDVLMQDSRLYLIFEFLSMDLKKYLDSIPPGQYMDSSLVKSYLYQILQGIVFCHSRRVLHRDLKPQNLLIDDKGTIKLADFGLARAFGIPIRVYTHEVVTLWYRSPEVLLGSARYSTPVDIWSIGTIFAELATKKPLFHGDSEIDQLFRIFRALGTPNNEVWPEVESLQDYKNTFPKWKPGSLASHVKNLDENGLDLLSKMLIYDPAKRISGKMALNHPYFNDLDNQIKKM
Chain of Cyclin-dependent kinase 1/cyclin B1 (P14635 whole entry, further chain): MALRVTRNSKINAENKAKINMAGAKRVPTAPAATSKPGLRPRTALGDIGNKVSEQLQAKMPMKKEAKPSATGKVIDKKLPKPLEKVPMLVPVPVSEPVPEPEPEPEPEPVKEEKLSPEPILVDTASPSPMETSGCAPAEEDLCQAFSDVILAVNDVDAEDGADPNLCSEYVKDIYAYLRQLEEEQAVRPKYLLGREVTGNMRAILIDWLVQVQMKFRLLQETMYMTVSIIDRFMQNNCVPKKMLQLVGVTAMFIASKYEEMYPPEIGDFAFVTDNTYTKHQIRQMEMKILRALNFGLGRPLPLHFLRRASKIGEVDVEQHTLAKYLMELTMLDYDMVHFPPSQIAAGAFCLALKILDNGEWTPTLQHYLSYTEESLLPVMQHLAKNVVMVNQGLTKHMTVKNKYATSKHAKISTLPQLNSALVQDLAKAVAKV

## Cn1cc(-c2nc(-c3cn(C)c4ncccc34)cs2)c2cc(F)ccc21
  IC50: 970 nM
